Assays:
[1] = Dissociation constant, pKa of the compound at basic pH by pressure-assisted capillary electrophoresis; assay type: physicochemical
In short: (§1)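 Ionization constants from a high-throughput screen using pressure-assisted capillary electrophoresis with mass spectrometry detection; stated accuracy ±0.2 pKa units.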

[2] = Dissociation constant, pKa of the compound at acidic pH by pressure-assisted capillary electrophoresis; assay type: physicochemical; in short: as §1
[3] = biological target: T1, Plasminogen (Homo sapiens, UniProt P00747); test: Inhibition of human Glu-plasminogen/fibrinogen interaction in HEPES buffer assessed as inhibition of lysis of thrombin-induced clot preincubated for 15 mins prior to thrombin addition measured for 15 hrs by clot-lysis buffer assay
[4] = biological target: T1, Plasminogen; test: Inhibition of plasminogen/fibrinogen interaction in pooled citreated human platelet-poor plasma assessed as inhibition of lysis of CaCl2/t-PA-induced clot by microtiter plate analysis; assay type: cell-free
[5] = Lipophilicity, log D of the compound; assay type: physicochemical; settings: octanol/water
[6] = Apparent permeability from apical to basolateral side in human Caco2 cells at pH 6.5 by LC/MS analysis; assay type: ADME, cell-based; settings: Caco-2, pH 6.5

T1 sequence (P00747 97-580 limits assumed): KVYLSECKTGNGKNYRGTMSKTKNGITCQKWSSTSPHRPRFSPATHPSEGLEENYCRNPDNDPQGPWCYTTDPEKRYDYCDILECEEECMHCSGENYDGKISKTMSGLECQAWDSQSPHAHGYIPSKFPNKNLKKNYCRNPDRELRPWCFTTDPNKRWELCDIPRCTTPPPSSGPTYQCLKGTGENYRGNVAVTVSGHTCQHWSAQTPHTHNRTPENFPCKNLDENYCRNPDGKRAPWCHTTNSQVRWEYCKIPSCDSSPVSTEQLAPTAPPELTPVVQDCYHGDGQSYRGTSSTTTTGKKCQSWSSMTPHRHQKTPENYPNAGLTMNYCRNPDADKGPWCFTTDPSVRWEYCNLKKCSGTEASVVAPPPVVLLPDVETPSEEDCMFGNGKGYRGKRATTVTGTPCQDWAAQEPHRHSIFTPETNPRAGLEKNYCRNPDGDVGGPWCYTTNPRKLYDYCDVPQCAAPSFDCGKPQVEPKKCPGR
T1 sequence (P00747 581-810 limits assumed): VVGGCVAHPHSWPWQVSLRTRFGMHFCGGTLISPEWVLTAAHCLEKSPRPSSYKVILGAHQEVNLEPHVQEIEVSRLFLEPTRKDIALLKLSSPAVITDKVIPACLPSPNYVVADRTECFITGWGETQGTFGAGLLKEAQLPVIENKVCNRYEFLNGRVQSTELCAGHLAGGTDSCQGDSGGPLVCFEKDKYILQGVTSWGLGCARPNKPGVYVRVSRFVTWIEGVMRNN

| Structure (SMILES) | pKa [1] | pKa [2] | IC50 [3] | IC50 [4] | logD [5] | Papp A→B [6] |
| --- | --- | --- | --- | --- | --- | --- |
| C1CC(c2nnn[nH]2)CCN1 | 10.7 | 4.3 | > 100 µM | > 100 µM | – | – |
| Oc1cc(C2CCNCC2)on1 | 10.5 | 4 | – | – | < 0 | – |
| NC[C@H]1CC[C@H](C(=O)O)CC1 [TRANEXAMIC ACID] | 9.7 | 4.1 | – | – | – | 78.3 nm/s |
